These entries were drawn from the full list.
HKDC1 activator = activators of human hexokinase HKDC1; recombinant HKDC1, G6PDH/diaphorase resazurin fluorescence; stronger effect = lower value; activity change, negative = activation, % at 20 µM; 0.056% of 340,000 active; AID 493187;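 active = activation of 40% or more at 20 µM, a change of -40% or lower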
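Signal: coupled resazurin-to-resorufin fluorescence, Ex 525/Em 613 nm. Test system: in-house human HKDC1 enzyme, G6PDH and diaphorase coupling enzymes. Quantity: HKDC1 5 µg/mL. Timing: 90 min reaction at room temperature, dark.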
The depositor's hits bear a star.

What do the screens show for `COC(=O)CCC(=O)OC1(C)C(=O)C2=COC(c3ccc(OC)cc3)=CC2=C(Br)C1=O` (stereo not given)?
HKDC1 activator: 37

What do the screens show for `COc1ccc(-c2cc(N)n(CCC#N)n2)c(OC)c1`?
HKDC1 activator: 40

Results for COc1ccc(OC(=O)N2C/C(=C/c3ccccc3)C(=O)/C(=C\c3ccccc3)C2)cc1 ?
HKDC1 activator: 36

What do the screens show for `O=C(O)CCNc1cc(N2CCN(C(=O)c3ccco3)CC2)c2noc3c2c1C(=O)c1ccccc1-3`?
HKDC1 activator: 39

How did Cn1c2ccccc2c(=O)c2c(=O)n(-c3ccc(F)cc3)c(-c3cccs3)nc21 do in these assays?
HKDC1 activator: 68

Results for O=C1NC(=S)S/C1=C\c1ccc(SCc2ccco2)o1 ?
HKDC1 activator: 51

What do the screens show for `C=CCOc1ccc(C=NNc2ccc(S(=O)(=O)Nc3ccccc3C(=O)O)cc2[N+](=O)[O-])cc1OC`?
HKDC1 activator: 51

How did O=C(Nc1ccc(F)cc1)C(=O)c1c(O)[nH]c2ccc([N+](=O)[O-])cc12 do in these assays?
HKDC1 activator: 42

How did CC(=NNC(=S)N1CC2CCC(CC2)C1)c1cccc(C)n1 do in these assays?
HKDC1 activator: -47*

What do the screens show for `Cc1ccc(-n2c3nc(=O)[nH]c(=O)c-3cc3cc([N+](=O)[O-])ccc32)cc1C`?
HKDC1 activator: 61

What do the screens show for `Cc1ccc(Sc2ccc(/C=C3/C(=O)NN(c4ccccc4)C3=O)o2)cc1`?
HKDC1 activator: 35

Results for COc1ccc2c(c1)/C(=C\c1cccc(/C=C3/C(=O)Nc4ccc(OC)cc43)n1)C(=O)N2 ?
HKDC1 activator: 37

How did CC(=O)n1cc(N(C(=O)CCl)c2ccc(Cl)cc2)c2ccccc21 do in these assays?
HKDC1 activator: 58

Results for Cc1ccc(C(=O)ONc2ccc(N=NC(=O)c3ccccc3O)cc2)cc1 ?
HKDC1 activator: 65

Results for CC(C)c1ccc(S(=O)(=O)/N=C2/C=C(Sc3ncn[nH]3)C(=O)c3ccccc32)cc1 ?
HKDC1 activator: 64

Results for [S-]c1nnc(-c2ccc(Br)cc2)n1-c1ccccc1.[Zn+2] ?
HKDC1 activator: 49

What do the screens show for `CCc1ccc(C2=NNC(=Nc3cccc(S(=O)(=O)N(C)C)c3)SC2)cc1`?
HKDC1 activator: -177*

What do the screens show for `O=C1C=C(c2c(O)ccc3ccccc23)c2ccccc2C1=O`?
HKDC1 activator: 93

How did CC(C)C(C(=O)O)N1C(=O)/C(=C/C=C/c2ccco2)SC1=S (stereo not given) do in these assays?
HKDC1 activator: 51

What do the screens show for `COCCN1C=C2C(=O)C(C)(OC(=O)CCC(=O)OC)C(=O)C(Br)=C2C=C1c1ccc(OC)cc1` (stereo not given)?
HKDC1 activator: 38

Results for O=C1NN(c2ccc(F)c(Cl)c2)C(=O)/C1=C\c1cccc(OC(=O)c2cccs2)c1 ?
HKDC1 activator: 44

How did C=CC(=O)N1C/C(=C/c2ccc(Cl)cc2)C(=O)/C(=C\c2ccc(Cl)cc2)C1 do in these assays?
HKDC1 activator: 45

What do the screens show for `O=C(NCc1ccccn1)c1cc(S(=O)(=O)N2CCN(c3ccccc3)CC2)ccc1Cl`?
HKDC1 activator: 73

Results for CC(=O)Nc1ccc(S(=O)(=O)NCCC(=O)OC(C)C(=O)c2ccc(C)cc2)cc1 (stereo not given) ?
HKDC1 activator: 35

Results for O=C1C=C(Nc2ccc(F)cc2)c2ccccc2C1=O ?
HKDC1 activator: 42

Results for Cc1ccc(C2=NNC(=Nc3ccc(F)cc3)SC2)cc1 ?
HKDC1 activator: -70*

What do the screens show for `O=C(c1c[nH]c(C(=O)C(Cl)(Cl)Cl)c1)c1c(F)cccc1F`?
HKDC1 activator: 38

Results for Cc1cc(NC(=S)NC(=O)c2ccccc2)ccc1-c1cc2ccccc2oc1=O ?
HKDC1 activator: -47*

How did O=[N+]([O-])c1ccc(N/N=C/c2ccc(O)c(O)c2O)c(S(=O)(=O)N2CCOCC2)c1 do in these assays?
HKDC1 activator: 38

How did c1ccc2oc(C3=NNC(=NC4CC4)SC3)cc2c1 do in these assays?
HKDC1 activator: -47*

What do the screens show for `COc1ccc(CN2CCn3nc(C(=O)NC(C)C)cc3C2=O)cc1`?
HKDC1 activator: -75*

Results for Cc1onc(-c2ccccc2)c1C(=O)NC(=S)NNC(=O)c1ccccc1O ?
HKDC1 activator: -45*

How did CCN(CC)c1ccc2c(c1)oc(=O)c1c(Cl)cc(=O)oc12 do in these assays?
HKDC1 activator: 49

What do the screens show for `O=C(O)[C@@H](c1ccccc1)N1Cc2ccccc2C1=O`?
HKDC1 activator: 52

Results for Cc1ccc(N=C2C(=S)N(c3ccc(C)cc3)C(=N)N2/N=C/c2ccc(Cl)cc2)cc1 ?
HKDC1 activator: -119*

How did COc1ccc(-n2c(C)cc(C(=O)CCl)c2C)cc1 do in these assays?
HKDC1 activator: 35

What do the screens show for `COc1ccc2[nH]c3c4c(ccc3c2c1)C(=O)C=CC4=O`?
HKDC1 activator: 51

Results for O=C1C(N2CCOCC2)=C(n2nnc3ccccc32)C(=O)c2ccccc21 ?
HKDC1 activator: 43

Results for c1ccc(Nc2cc(Nc3ccccc3)[nH]n2)cc1 ?
HKDC1 activator: -47*

How did O=S(=O)(CCSc1nc2ccccc2s1)c1nc2ccccc2s1 do in these assays?
HKDC1 activator: 39

How did CCC(c1ccccc1)C(CC)c1cc(O)c(O)c(O)c1 (stereo not given) do in these assays?
HKDC1 activator: 42

What do the screens show for `Cc1cc(/C=C\c2ccc3cc(N(C)C)ccc3[n+]2C)c(C)n1-c1ccccc1`?
HKDC1 activator: 37

Results for Oc1ccc(O)c(Cc2nc3ccccc3[nH]2)c1 ?
HKDC1 activator: 54

How did C=CCN1C=C2C(=O)C(C)(OC(=O)CCC(=O)OC)C(=O)C(Br)=C2C=C1c1ccc(OC)cc1 (stereo not given) do in these assays?
HKDC1 activator: 36

What do the screens show for `CC(=NNC(=S)Nc1cccc(Cl)c1)c1ccccn1`?
HKDC1 activator: -46*

Results for NC(=S)N=Nc1c(O)cc(O)c2[nH]c(=O)ccc12 ?
HKDC1 activator: 35

How did COc1cc2c(cc1OC)C(c1cc(Br)ccc1F)N(C(=O)CCl)CC2 (stereo not given) do in these assays?
HKDC1 activator: 38

How did N=C1N(c2ccccc2)C(=S)C(=Nc2ccccc2)N1c1ccccc1 do in these assays?
HKDC1 activator: -77*

How did COc1ccc(S(=O)(=O)/N=C2/C=CC(=O)C(C)=C2C)cc1 do in these assays?
HKDC1 activator: 52

What do the screens show for `CC(=O)c1cc(O)c2ccccc2c1O`?
HKDC1 activator: 44

Results for O=C(NCc1ccncc1)C(=O)N/N=C/c1ccc(OCc2ccccc2)cc1 ?
HKDC1 activator: -58*

Results for COc1ccc(C2=CC3=C(Br)C(=O)C(C)(OC(=O)C4CCCC4)C(=O)C3=CO2)cc1 (stereo not given) ?
HKDC1 activator: 53

Results for CC1(C)C(=O)Nc2ccccc2N1C(=O)COC(=O)c1cc(Cl)cc(Cl)c1 ?
HKDC1 activator: -41*

What do the screens show for `O=c1oc2c(O)c(O)cc3c(=O)oc4c(O)c(O)cc1c4c23`?
HKDC1 activator: 54

Results for COC1=C(C)C(=O)C2=C(C1=O)C1C3CC4=C(C(=O)C(OC)=C(C)C4=O)C(CNC(=O)C(C)=O)N3C(C#N)C(C2)N1C (stereo not given) ?
HKDC1 activator: 60

How did CC(C)(C=O)C1=CC(=O)c2ccccc2C1=O do in these assays?
HKDC1 activator: 51

Results for Cc1cc(C(F)F)n2ncc(C(=O)NCCc3ccc(Cl)cc3)c2n1 ?
HKDC1 activator: 39

Results for CCOC(=O)C1=C(Cc2ccc(OC)cc2)C(=O)c2ccccc2C1=O ?
HKDC1 activator: 71

Results for CC(=NNC(=S)N1CCN(C2CCCCCC2)CC1)c1ccccn1 ?
HKDC1 activator: -42*

Screening data (PubChem)
